The results in this text go back to publication PMC4990137 (ACS chemical biology, 2016).

SMILES strings stand for the structures.

Assay [1] addresses T1, LTBP1 (Rhodnius prolixus, UniProt Q7YT09).
T1 sequence (Q7YT09 18-173): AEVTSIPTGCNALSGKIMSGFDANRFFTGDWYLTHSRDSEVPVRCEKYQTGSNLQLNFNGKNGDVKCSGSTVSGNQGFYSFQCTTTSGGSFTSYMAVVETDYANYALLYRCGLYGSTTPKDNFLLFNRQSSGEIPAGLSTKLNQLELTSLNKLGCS
Kind of assay: isothermal titration calorimetry, single-site fit. It is filed as binding. In general terms: Isothermal titration calorimetry measures the heat released or taken up as one component is titrated into another.

Assay [2] concerns the target T2, LTBP1 (Rhodnius prolixus, UniProt Q7YT09, Y131A).
T2 sequence (Q7YT09 18-173 Y131A): T1 sequence (Q7YT09 18-173)
As to the kind of experiment: isothermal titration calorimetry, single-site fit. Type of assay: binding. Put shortly: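 Titrated by ITC at 30 °C in 20 mM Tris HCl, pH 7.5, 150 mM NaCl, with 2 µM protein in the cell and 10 µL injections of ligand. Eicosanoid ligand solutions were prepared by removing ethanol and sonicating with buffer. Injection enthalpies were fitted to a single-site binding model.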

Broadly, the Kd is the constant that tells how readily two partners part at equilibrium. Higher therefore signals a looser complex. As for `CCCCC/C=C\C[C@@H](O)/C=C/C=C/C=C\[C@@H](O)CCCC(=O)O` [LTB4], on LTBP1 [1], binding was put at a Kd of 0.238 µM.
As to `CCCCC/C=C\C\C=C/C=C/C=C/[C@@H](SC[C@H](NC(=O)CC[C@H](N)C(=O)O)C(=O)NCC(=O)O)[C@@H](O)CCCC(=O)O` [LTC4], the Kd at LTBP1 [2] is 0.0476 µM. This counts as double-digit nanomolar.
On the same count and under the same terms, the same measure for `CCCCC/C=C\C\C=C/C=C/C=C/[C@@H](SC[C@H](N)C(=O)NCC(=O)O)[C@@H](O)CCCC(=O)O` [LTD4]: 0.0476 µM.
Regarding `CCCCC/C=C\C\C=C/C=C/C=C/[C@@H](SC[C@H](N)C(=O)O)[C@@H](O)CCCC(=O)O` [LTE4], the Kd on LTBP1 [1] was 0.00213 µM.
